SMILES strings stand for the structures.

Common to all, as to assay type: cell-based
Assay [1] concerns the target T1, Peroxisome proliferator-activated receptor gamma coactivator 1-alpha (Homo sapiens) (UniProt Q9UBK2).
T1 sequence (whole entry): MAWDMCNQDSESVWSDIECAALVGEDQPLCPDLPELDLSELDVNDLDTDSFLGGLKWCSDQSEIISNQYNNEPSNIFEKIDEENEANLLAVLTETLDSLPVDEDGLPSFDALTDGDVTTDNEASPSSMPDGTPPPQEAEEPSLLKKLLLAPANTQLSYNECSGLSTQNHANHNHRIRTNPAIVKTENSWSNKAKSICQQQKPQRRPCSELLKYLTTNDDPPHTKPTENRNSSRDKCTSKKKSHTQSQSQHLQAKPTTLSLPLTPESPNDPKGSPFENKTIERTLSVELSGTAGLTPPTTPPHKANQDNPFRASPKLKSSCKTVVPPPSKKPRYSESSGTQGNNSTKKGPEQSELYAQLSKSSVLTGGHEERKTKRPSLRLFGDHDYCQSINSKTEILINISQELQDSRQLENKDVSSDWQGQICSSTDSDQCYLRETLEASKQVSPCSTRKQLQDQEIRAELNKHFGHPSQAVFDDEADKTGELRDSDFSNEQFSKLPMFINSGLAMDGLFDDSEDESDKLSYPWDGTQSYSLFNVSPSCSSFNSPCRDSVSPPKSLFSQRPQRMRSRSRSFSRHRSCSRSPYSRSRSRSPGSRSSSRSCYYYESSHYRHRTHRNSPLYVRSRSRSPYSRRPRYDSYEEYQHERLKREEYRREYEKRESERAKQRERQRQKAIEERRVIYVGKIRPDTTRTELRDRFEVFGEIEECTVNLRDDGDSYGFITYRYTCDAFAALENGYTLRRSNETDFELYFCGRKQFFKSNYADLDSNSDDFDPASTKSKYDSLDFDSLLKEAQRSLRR
Briefly: Activation of PGC1alpha transcriptional activity (unknown origin) expressed in HEK293 cells at 10 uM after overnight incubation by luciferase reporter gene assay relative to control. In short, it runs like this:
(§1)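 HEK293 cells stably carrying a luciferase reporter driven by the PGC-1α promoter, grown in high-glucose DMEM with 10% FBS, penicillin and streptomycin at 37 °C in 5% CO2. About 2800 cells per well; after 24 h, compound added at final 10 or 20 μM, or forskolin 5 μM or dexamethasone 100 nM, with equal DMSO as blank. Incubated overnight, then luciferase substrate added and luminescence read. Values normalized to DMSO (100%), mean ± SEM, Student's t test.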
A general note: A reporter such as luciferase makes a cellular process visible.

Assay [2] deals with T1, Peroxisome proliferator-activated receptor gamma coactivator 1-alpha (Homo sapiens). Briefly: Activation of PGC1alpha transcriptional activity (unknown origin) expressed in HEK293 cells at 20 uM after overnight incubation by luciferase reporter gene assay relative to control. An outline of the steps: as §1
The target is the same in assay [3]. Briefly: Activation of PGC1alpha transcriptional activity (unknown origin) expressed in HEK293 cells at 100 nM after 24 hrs by luciferase reporter gene assay relative to control. An outline of the steps: as §1
Assay [4] has the same target. Briefly: Activation of PGC1alpha transcriptional activity (unknown origin) expressed in HEK293 cells at 100 nM after overnight incubation by luciferase reporter gene assay relative to control. An outline of the steps:
as §1

Assay [5] shares this target. Briefly: Activation of PGC1alpha transcriptional activity (unknown origin) expressed in HEK293 cells at 5 uM after 24 hrs by luciferase reporter gene assay relative to control.
The target is the same in assay [6]. Briefly: Activation of PGC1alpha transcriptional activity (unknown origin) expressed in HEK293 cells at 5 uM after overnight incubation by luciferase reporter gene assay relative to control. An outline of the steps: as §1

In the case of `C[C@H](CC[C@@H](O[C@@H]1O[C@H](CO)[C@@H](O)[C@H](O)[C@H]1O[C@@H]1O[C@H](CO)[C@@H](O)[C@H](O)[C@H]1O)C(C)(C)O)[C@H]1CC[C@@]2(C)[C@@H]3C(=O)C=C4[C@@H](CC[C@H](O[C@@H]5O[C@H](CO)[C@@H](O)[C@H](O)[C@H]5O)C4(C)C)[C@]3(C)[C@H](O)C[C@]12C`, the Activity was determined as 97.8% in assay [1] and 122% in assay [2].

Regarding `C[C@H](CC[C@@H](O[C@@H]1O[C@H](CO)[C@@H](O)[C@H](O)[C@H]1O[C@@H]1O[C@H](CO)[C@@H](O)[C@H](O)[C@H]1O)C(C)(C)O)[C@H]1CC[C@@]2(C)[C@@H]3CC=C4[C@@H](CC[C@H](O[C@@H]5O[C@H](CO[C@@H]6O[C@H](CO)[C@@H](O)[C@H](O)[C@H]6O)[C@@H](O)[C@H](O)[C@H]5O)C4(C)C)[C@]3(C)C(=O)C[C@]12C`, the Activity in assay [1] stood at 129%; in assay [2] it was 132%.

With `C[C@H](CC[C@@H](O[C@@H]1O[C@H](CO)[C@@H](O)[C@H](O)[C@H]1O[C@@H]1O[C@H](CO)[C@@H](O)[C@H](O)[C@H]1O)C(C)(C)O)[C@H]1CC[C@@]2(C)[C@@H]3CC=C4[C@@H](CC[C@H](O[C@@H]5O[C@H](CO)[C@@H](O)[C@H](O)[C@H]5O)C4(C)C)[C@]3(C)C(=O)C[C@]12C`, the Activity turned out to be 107% in assay [1] and 123% in assay [2].

With `C[C@@H]1C[C@H]2[C@@H]3CCC4=CC(=O)C=C[C@]4(C)[C@@]3(F)[C@@H](O)C[C@]2(C)[C@@]1(O)C(=O)CO`, in assay [3], the fold change (FC) stood at 1.7. In addition, the Activity in assay [4] was 172%.

`C=C[C@@]1(C)CC(=O)[C@]2(O)[C@@]3(C)[C@@H](O)CCC(C)(C)[C@@H]3[C@H](O)[C@H](OC(C)=O)[C@@]2(C)O1` gave a fold change (FC) in assay [5] of 1.4. Moreover, in assay [6], the Activity was 145%.

As for `C[C@H](CC[C@@H](O[C@@H]1O[C@H](CO)[C@@H](O)[C@H](O)[C@H]1O[C@@H]1O[C@H](CO)[C@@H](O)[C@H](O)[C@H]1O)C(C)(C)O)[C@H]1CC[C@@]2(C)[C@@H]3C(=O)C=C4[C@@H](CC[C@H](O[C@@H]5O[C@H](CO[C@@H]6O[C@H](CO)[C@@H](O)[C@H](O)[C@H]6O)[C@@H](O)[C@H](O)[C@H]5O)C4(C)C)[C@]3(C)[C@H](O)C[C@]12C`, the figures for the Activity in assay [1] and in assay [2] were 105% and 126%, respectively.

Values taken from ChEMBL document CHEMBL4118042, “Cucurbitane Glucosides from the Crude Extract of Siraitia grosvenorii with Moderate Effects on PGC-1α Promoter Activity” (J Nat Prod, 2017).
